Here are results for 13 compounds from ChEMBL document CHEMBL4219033, “Anticancer activity profiling of parthenolide analogs generated via P450-mediated chemoenzymatic synthesis” (2018).

Holding throughout (assay type): functional
The subject of one assay is SJSA-1. The assay can be described thus: Cytotoxicity against human SJSA1 cells assessed as cell viability at 10 uM after 24 hrs by MTT assay relative to control. To be noted: SJSA-1, 24 h, read-out: Activity. An outline of the steps: (§1)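 Adherent lines in DMEM plus 10% FBS and penicillin-streptomycin, 37 °C, 5% CO2, lifted with Accutase. Seeded at 500–10,000 cells/well and rested 15 h. Compounds from 10 mM DMSO stocks dosed at 10 µM final, 1% DMSO final, n = 5, for 24 h. Medium then swapped for 1 mg/ml MTT in phenol-red-free medium for 3 h at 37 °C. Formazan dissolved in DMSO, OD read at 550 nm. Viability normalised to 1% DMSO vehicle control.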

Assay [1] relates to Jurkat. The assay can be described thus: Cytotoxicity against human Jurkat cells assessed as cell viability at 2 uM after 24 hrs by MTT assay relative to control. To be noted: read-out: Activity. The procedure, abridged:
(§2)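 Suspension lines grown in α-MEM plus 10% FBS and penicillin-streptomycin, 37 °C, 5% CO2. Seeded at 30,000 cells/well in phenol-red-free α-MEM and rested 15 h. Exposed to 10 µM, or 2 µM in the lower-dose repeat, at 1% DMSO final for 24 h. 5 mg/ml MTT added directly for 3 h at 37 °C. Plates spun, formazan dissolved in DMSO, OD read at 550 nm. Viability relative to vehicle.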

The next assay has as its system MDA-MB-231. Description: Cytotoxicity against human MDA-MB-231 cells assessed as cell viability at 10 uM after 24 hrs by MTT assay relative to control. To be noted: MDA-MB-231, 24 h, read-out: Activity. The procedure, abridged: as §1
In general terms: Tetrazolium assays rely on reduction of a dye to a coloured formazan, in cell work by metabolically active cells.

The subject of assay [2] is JeKo-1. The assay can be described thus: Cytotoxicity against human JeKo1 cells assessed as cell viability at 10 uM after 24 hrs by MTT assay relative to control. To be noted: JeKo-1, 24 h, read-out: Activity. An outline of the steps: as §2
For assay [3], the system named is JeKo-1. Description: Cytotoxicity against human JeKo1 cells assessed as cell viability at 2 uM after 24 hrs by MTT assay relative to control. To be noted: JeKo-1, 24 h, read-out: Activity. The procedure, abridged:
as §2

Another assay concerns SK-N-MC. Description: Cytotoxicity against human SK-N-MC cells assessed as cell viability at 10 uM after 24 hrs by MTT assay relative to control. The conditions noted are these: read-out: Activity. The procedure, abridged: as §1
Assay [4] deals with Jurkat. The assay can be described thus: Cytotoxicity against human Jurkat cells assessed as cell viability at 10 uM after 24 hrs by MTT assay relative to control. The conditions noted are these: read-out: Activity. The procedure, abridged:
as §2

In the next assay the test system is HCT-116. The assay can be described thus: Cytotoxicity against human HCT116 cells assessed as cell viability at 10 uM after 24 hrs by MTT assay relative to control. To be noted: HCT-116, 24 h, read-out: Activity. An outline of the steps: as §1
The next assay concerns SK-MEL-2. The assay can be described thus: Cytotoxicity against human SK-MEL-2 cells assessed as cell viability at 10 uM after 24 hrs by MTT assay relative to control. The conditions noted are these: SK-MEL-2, 24 h, read-out: Activity. The procedure, abridged: as §1
The subject of a further assay is A549. Description: Cytotoxicity against human A549 cells assessed as cell viability at 10 uM after 24 hrs by MTT assay relative to control. To be noted: A549, 24 h, read-out: Activity. The procedure, abridged:
as §1

The subject of a further assay is HeLa. Description: Cytotoxicity against human HeLa cells assessed as cell viability at 10 uM after 24 hrs by MTT assay relative to control. To be noted: read-out: Activity. An outline of the steps:
as §1

For another assay, the system named is PC-3. Description: Cytotoxicity against human PC3 cells assessed as cell viability at 10 uM after 24 hrs by MTT assay relative to control. To be noted: PC-3, 24 h, read-out: Activity. The procedure, abridged: as §1

As for `C=C1C(=O)O[C@@H]2[C@H]3O[C@]3(C)CC/C=C(/COC(=O)c3ccc4ccccc4c3)CC[C@@H]12`, the viability at 10 µM in the assay with SJSA-1 stood at 98.3%; with MDA-MB-231 it was 100%; in the assay on JeKo-1 [2] it was 63.2%; in the assay on SK-N-MC, 104%; in the assay with Jurkat [4], 75.7%; with HCT-116, 100%. The viability at 10 µM amounted to 73.6% in the assay on SK-MEL-2, 84.5% in the assay on A549, 75% with HeLa and 81.9% with PC-3. For the same compound, the viability at 2 µM in the assay on Jurkat [1] turned out to be 97.9%; in the assay with JeKo-1 [3], 89.2%.
Regarding `C=C1C(=O)O[C@@H]2[C@H]3O[C@]3(C)CC/C=C(/C)[C@@H](OC(=O)Nc3cccc4ccccc34)C[C@@H]12`, the viability at 10 µM in the assay on SJSA-1 is 100%; with MDA-MB-231, 100%; in the assay with JeKo-1 [2], 75.7%; in the assay with SK-N-MC it was 96.8%; with Jurkat [4], 84%; in the assay on HCT-116, 100%. The viability at 10 µM was found to be 98.7% in the assay with SK-MEL-2, 95.8% in the assay on A549, 88.8% in the assay with HeLa and 83.4% in the assay with PC-3. Further, the viability at 2 µM is 93.3% with Jurkat [1] and 97.6% in the assay with JeKo-1 [3].
As to `C=C1C(=O)O[C@@H]2[C@H]3O[C@]3(C)CC/C=C(/COC(=O)c3ccc(C(F)(F)F)cc3)CC[C@@H]12`, the viability at 10 µM with SJSA-1 was 73.6%; in the assay with MDA-MB-231, 75.5%; in the assay on JeKo-1 [2], -1.6%; with SK-N-MC it was 67.8%; in the assay on Jurkat [4] it was 0%; with HCT-116, 27.3%. The viability at 10 µM is 85.4% in the assay with SK-MEL-2, 94.1% in the assay on A549, 63.9% in the assay on HeLa and 69.3% in the assay on PC-3. Further, the viability at 2 µM was 92.4% in the assay on Jurkat [1] and 95.9% in the assay with JeKo-1 [3].
As for `C=C1C(=O)O[C@@H]2[C@H]3O[C@]3(C)CC/C=C(/COC(=O)Nc3ccccc3)CC[C@@H]12`, the viability at 10 µM with SJSA-1 was 100%; in the assay with MDA-MB-231, 97.1%; in the assay with JeKo-1 [2], 16.6%; in the assay with SK-N-MC it was 102%; in the assay on Jurkat [4], 0%; with HCT-116, 45.9%. The viability at 10 µM in the assay on SK-MEL-2 was found to be 80.5%; in the assay on A549, 60.3%; in the assay with HeLa, 74.2%; in the assay on PC-3 it was 85.3%. Moreover, the viability at 2 µM in the assay on Jurkat [1] came to 89.2%; in the assay on JeKo-1 [3], 100%.
Regarding `C=C1C(=O)O[C@@H]2[C@H]3O[C@]3(C)CC/C=C(/C)[C@@H](OC(C(=O)OCC)c3ccccc3)C[C@@H]12` (stereo partly specified), the viability at 10 µM in the assay on SJSA-1 is 100%; in the assay with MDA-MB-231 it was 90%; with JeKo-1 [2], -2.9%; in the assay on SK-N-MC it was 100%; in the assay with Jurkat [4], 0%; with HCT-116 it was 46.2%. Moreover, the viability at 10 µM in the assay on SK-MEL-2 worked out at 72.5%; in the assay with A549 it was 60.7%; in the assay with HeLa, 77.5%; with PC-3, 78.9%. For the same compound, the viability at 2 µM in the assay on Jurkat [1] is 85.9%; in the assay on JeKo-1 [3], 76.6%.
As to `C=C1C(=O)O[C@@H]2[C@H]3O[C@]3(C)CC/C=C(/COC(C(=O)OCc3ccccc3)c3ccccc3)CC[C@@H]12` (stereo partly specified), the viability at 10 µM came out at 101% in the assay with SJSA-1; 88.1% with MDA-MB-231; 0.8% in the assay with JeKo-1 [2]; 97.8% in the assay on SK-N-MC; 1% with Jurkat [4]; 45.8% in the assay on HCT-116. The viability at 10 µM was found to be 80.7% in the assay with SK-MEL-2, 81.5% with A549, 79.2% with HeLa and 85.2% in the assay with PC-3. Also, the viability at 2 µM in the assay with Jurkat [1] was 87.8%; in the assay on JeKo-1 [3] it was 98.7%.
For `C=C1C(=O)O[C@@H]2[C@H]3O[C@]3(C)CC/C=C(/COCc3ccc(C(F)(F)F)cc3)CC[C@@H]12`, the viability at 10 µM was 100% with SJSA-1; 100% in the assay on MDA-MB-231; 18.2% with JeKo-1 [2]; 93.6% with SK-N-MC; 21.8% in the assay with Jurkat [4]; 82.9% in the assay on HCT-116. The viability at 10 µM in the assay on SK-MEL-2 is 79.6%; with A549 it was 87.7%; in the assay with HeLa, 72.5%; in the assay with PC-3, 89.3%. Also, the viability at 2 µM came out at 100% in the assay with Jurkat [1] and 97.3% in the assay with JeKo-1 [3].
As to `C=C1C(=O)O[C@@H]2[C@H]3O[C@]3(C)CC/C=C(/C)[C@@H](OC(=O)Nc3ccc([N+](=O)[O-])cc3)C[C@@H]12`, the viability at 10 µM was 100% with SJSA-1; 98.6% with MDA-MB-231; 0% in the assay with JeKo-1 [2]; 92.4% in the assay with SK-N-MC; 0.2% with Jurkat [4]; 38% with HCT-116. Besides, the viability at 10 µM in the assay on SK-MEL-2 was 75.2%; in the assay on A549, 83.3%; with HeLa, 78%; in the assay on PC-3, 94.1%. Besides, the viability at 2 µM was found to be 78.9% in the assay with Jurkat [1] and 84.1% in the assay with JeKo-1 [3].
For `C=C1C(=O)O[C@@H]2[C@H]3O[C@]3(C)CC/C=C(/COC(C(=O)OCC)c3ccccc3)CC[C@@H]12` (stereo partly specified), the viability at 10 µM in the assay on SJSA-1 turned out to be 100%; in the assay on MDA-MB-231, 98.8%; with JeKo-1 [2], 16.5%; in the assay on SK-N-MC, 98%; in the assay on Jurkat [4] it was 18.3%; in the assay with HCT-116, 76.7%. Further, the viability at 10 µM in the assay on SK-MEL-2 amounted to 81.2%; in the assay with A549 it was 59.1%; in the assay on HeLa it was 85.1%; with PC-3 it was 85.8%. Further, the viability at 2 µM in the assay with Jurkat [1] is 87.8%; in the assay on JeKo-1 [3] it was 88.6%.
Turning to `C=C1C(=O)O[C@@H]2[C@H]3O[C@]3(C)CC/C=C(/C)[C@@H](OC(=O)Nc3ccccc3)C[C@@H]12`, the viability at 10 µM in the assay with SJSA-1 is 96.6%; in the assay on MDA-MB-231, 100%; in the assay on JeKo-1 [2] it was 2.6%; with SK-N-MC it was 91.9%; with Jurkat [4], 2.9%; in the assay with HCT-116, 55.3%. For the same compound, the viability at 10 µM was 69.4% in the assay with SK-MEL-2, 84.5% with A549, 69% in the assay with HeLa and 88.4% in the assay on PC-3. Further, the viability at 2 µM in the assay on Jurkat [1] came to 89.8%; in the assay on JeKo-1 [3], 92.2%.
As for `C=C1C(=O)O[C@@H]2[C@H]3O[C@]3(C)CC/C=C(/C)[C@@H](OC(=O)c3ccc4ccccc4c3)C[C@@H]12`, the viability at 10 µM in the assay with SJSA-1 is 100%; in the assay on MDA-MB-231 it was 100%; with JeKo-1 [2], 71.9%; in the assay with SK-N-MC, 96.8%; with Jurkat [4] it was 86.1%; in the assay with HCT-116, 100%. In addition, the viability at 10 µM in the assay on SK-MEL-2 was 98.7%; in the assay on A549 it was 95.8%; in the assay on HeLa, 88.8%; in the assay with PC-3, 83.4%. The viability at 2 µM in the assay on Jurkat [1] is 83.4%; in the assay on JeKo-1 [3], 97%.
In the case of `C=C1C(=O)O[C@@H]2[C@H]3O[C@]3(C)CC/C=C(/C)[C@@H](OC(=O)c3cccs3)C[C@@H]12`, the viability at 10 µM in the assay on SJSA-1 amounted to 98.3%; in the assay with MDA-MB-231 it was 97.6%; in the assay on JeKo-1 [2], 12.9%; in the assay with SK-N-MC, 98.2%; in the assay with Jurkat [4], 15.4%; with HCT-116, 29.4%. Moreover, the viability at 10 µM in the assay with SK-MEL-2 came out at 94.7%; with A549 it was 102%; in the assay with HeLa it was 87.5%; in the assay with PC-3, 93%. In addition, the results for the viability at 2 µM in the assay on Jurkat [1] and in the assay with JeKo-1 [3] were 94% and 98.1%, respectively.
With `C=C1C(=O)O[C@@H]2[C@H]3O[C@]3(C)CC/C=C(/COCc3ccccc3)CC[C@@H]12`, the viability at 10 µM in the assay with SJSA-1 worked out at 99.4%; in the assay with MDA-MB-231 it was 100%; in the assay on JeKo-1 [2], 5%; in the assay on SK-N-MC, 75.3%; in the assay on Jurkat [4], 6%; with HCT-116, 96.3%. For the same compound, the viability at 10 µM came to 84.2% in the assay on SK-MEL-2, 99.3% with A549, 74.8% with HeLa and 94.7% in the assay on PC-3. The viability at 2 µM turned out to be 91% with Jurkat [1] and 100% in the assay with JeKo-1 [3].
